Source: ChEMBL document CHEMBL4311951, “Potent and Preferential Degradation of CDK6 via Proteolysis Targeting Chimera Degraders” (J Med Chem, 2019)
Calls of active or inactive are those of the source. The rule behind the calls is not given here.

How the values were obtained:
[1] = target: Protein cereblon/Cyclin-dependent kinase 5 (Homo sapiens, UniProt Q00535+Q96SW2); test: Induction of CRBN-mediated CDK5 degradation in human U251 cells at 500 nM after 4 hrs by […]; format: cell-based; conditions: 0.5 µM
Protein cereblon/Cyclin-dependent kinase 5, sequence (Q00535 whole entry): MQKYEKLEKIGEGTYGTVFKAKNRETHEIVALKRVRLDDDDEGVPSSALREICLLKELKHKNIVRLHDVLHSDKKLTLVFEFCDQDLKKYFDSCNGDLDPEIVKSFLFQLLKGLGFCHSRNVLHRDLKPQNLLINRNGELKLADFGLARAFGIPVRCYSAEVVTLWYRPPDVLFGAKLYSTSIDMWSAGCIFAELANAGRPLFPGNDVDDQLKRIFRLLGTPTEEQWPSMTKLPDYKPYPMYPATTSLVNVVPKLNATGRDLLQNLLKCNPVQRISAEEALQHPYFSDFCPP
Protein cereblon/Cyclin-dependent kinase 5, sequence (Q96SW2 whole entry): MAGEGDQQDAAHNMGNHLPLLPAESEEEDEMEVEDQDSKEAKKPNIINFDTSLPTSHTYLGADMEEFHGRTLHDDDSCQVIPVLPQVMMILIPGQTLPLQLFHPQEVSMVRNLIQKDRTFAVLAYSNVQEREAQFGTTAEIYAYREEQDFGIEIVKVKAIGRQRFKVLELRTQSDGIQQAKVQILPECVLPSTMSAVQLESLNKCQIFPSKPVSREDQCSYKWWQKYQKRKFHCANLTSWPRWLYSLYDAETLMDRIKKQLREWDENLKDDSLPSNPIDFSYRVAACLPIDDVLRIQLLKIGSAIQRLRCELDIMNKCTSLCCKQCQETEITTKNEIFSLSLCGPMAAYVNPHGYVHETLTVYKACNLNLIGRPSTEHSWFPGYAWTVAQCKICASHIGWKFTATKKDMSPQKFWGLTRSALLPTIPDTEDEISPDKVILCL
In short: (§1)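 U251 cells grown to 70–80% confluency, exposed to 500 nM degrader or DMSO for 4 h. Harvested by trypsinization, washed in cold PBS, lysed in RIPA on ice 30 min. Lysates BCA-quantified, acetone-precipitated, TMT-labelled and analysed by MS2 quantitation.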

THP-1 = test: Antiproliferative activity against human THP1 cells after 84 hrs by CCK8 assay; format: functional, cell-based
In short: (§2)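 Suspension haematopoietic lines seeded in triplicate in 96-well plates; drug stock added immediately to the final concentrations. After 84 h culture, CCK-8 reagent added and absorbance at OD450 nm read after 2 h incubation.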

[2] = Antiproliferative activity against human Mino cells after 84 hrs by CCK8 assay; format: functional, cell-based; in short: as §2
[3] = target: Protein cereblon/Cyclin-dependent kinase 1 (Homo sapiens, UniProt P06493+Q96SW2); test: Induction of CRBN-mediated CDK1 degradation in human U251 cells at 500 nM after 4 hrs […]; format: cell-based; conditions: 0.5 µM; in short: as §1
Protein cereblon/Cyclin-dependent kinase 1, sequence (P06493 whole entry): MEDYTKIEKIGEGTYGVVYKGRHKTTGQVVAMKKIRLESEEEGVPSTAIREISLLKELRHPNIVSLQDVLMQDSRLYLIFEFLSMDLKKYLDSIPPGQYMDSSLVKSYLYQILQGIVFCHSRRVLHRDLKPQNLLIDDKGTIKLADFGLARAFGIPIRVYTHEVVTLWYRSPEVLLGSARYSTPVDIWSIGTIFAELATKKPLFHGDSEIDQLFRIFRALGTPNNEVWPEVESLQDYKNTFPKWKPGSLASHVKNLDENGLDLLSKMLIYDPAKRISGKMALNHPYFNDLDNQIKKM
Protein cereblon/Cyclin-dependent kinase 1, sequence (Q96SW2 whole entry): as the sequence (Q96SW2 whole entry) above

MM1.S = test: Antiproliferative activity against human MM1S cells after 84 hrs by CCK8 assay; format: functional, cell-based; in short: as §2
[4] = target: Protein cereblon/Cyclin-dependent kinase 2 (Homo sapiens, UniProt P24941+Q96SW2); test: Induction of CRBN-mediated CDK2 degradation in human U251 cells at 500 nM after 4 hrs by immunoblot analysis; format: cell-based; conditions: 0.5 µM
MCF7 [5] = test: Antiproliferative activity against palbociclib-resistant human MCF7 cells with CDK6 gene amplification after 6 days by alamarBlue assay; format: functional, cell-based
In short: (§3)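 Parental or palbociclib-resistant MCF-7 cells (CDK6-N2 or FAT1 knockout) exposed to serial concentrations of degrader for 6 days, then viability determined.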

JeKo-1 = test: Antiproliferative activity against human JeKo1 cells after 84 hrs by CCK8 assay; format: functional, cell-based; in short: as §2
[6] = target: Protein cereblon/G1/S-specific cyclin-D1 (Homo sapiens, UniProt P24385+Q96SW2); test: Induction of CRBN-mediated CCND1 degradation in human U251 cells at 500 nM after 4 hrs by […]; format: cell-based; conditions: 0.5 µM; in short: as §1
Protein cereblon/G1/S-specific cyclin-D1, sequence (P24385 whole entry): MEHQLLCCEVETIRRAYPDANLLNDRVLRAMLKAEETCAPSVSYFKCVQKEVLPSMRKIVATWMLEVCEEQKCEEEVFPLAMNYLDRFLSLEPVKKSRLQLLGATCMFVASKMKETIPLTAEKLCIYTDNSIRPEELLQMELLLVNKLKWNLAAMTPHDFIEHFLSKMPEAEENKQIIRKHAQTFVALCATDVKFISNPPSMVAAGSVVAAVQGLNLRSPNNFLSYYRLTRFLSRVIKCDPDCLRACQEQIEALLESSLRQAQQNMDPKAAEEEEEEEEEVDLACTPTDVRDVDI
Protein cereblon/G1/S-specific cyclin-D1, sequence (Q96SW2 whole entry): as the sequence (Q96SW2 whole entry) above

[7] = target: Protein cereblon/Dual specificity mitogen-activated protein kinase kinase 1 (Homo sapiens, UniProt Q02750+Q96SW2); test: Induction of CRBN-mediated MEK1 degradation in human U251 cells at 500 nM after 4 hrs by immunoblot analysis; format: cell-based; conditions: 0.5 µM
Protein cereblon/Dual specificity mitogen-activated protein kinase kinase 1, sequence (Q02750 whole entry): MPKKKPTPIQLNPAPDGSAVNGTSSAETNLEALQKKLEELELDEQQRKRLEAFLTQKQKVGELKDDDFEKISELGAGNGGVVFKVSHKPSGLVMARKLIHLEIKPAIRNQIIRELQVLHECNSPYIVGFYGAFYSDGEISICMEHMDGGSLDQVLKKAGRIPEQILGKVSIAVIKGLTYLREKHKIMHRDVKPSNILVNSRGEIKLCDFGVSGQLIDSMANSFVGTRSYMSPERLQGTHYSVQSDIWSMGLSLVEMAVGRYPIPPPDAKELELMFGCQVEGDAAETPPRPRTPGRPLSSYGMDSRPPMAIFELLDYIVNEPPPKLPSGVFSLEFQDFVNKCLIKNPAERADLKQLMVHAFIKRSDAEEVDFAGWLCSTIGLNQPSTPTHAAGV
Protein cereblon/Dual specificity mitogen-activated protein kinase kinase 1, sequence (Q96SW2 whole entry): as the sequence (Q96SW2 whole entry) above

[8] = target: Protein cereblon/Epidermal growth factor receptor (Homo sapiens, UniProt P00533+Q96SW2); test: Induction of CRBN-mediated EGFR degradation in human U251 cells at 500 nM after 4 hrs […]; format: cell-based; conditions: 0.5 µM; in short: as §1
Protein cereblon/Epidermal growth factor receptor, sequence (P00533 whole entry): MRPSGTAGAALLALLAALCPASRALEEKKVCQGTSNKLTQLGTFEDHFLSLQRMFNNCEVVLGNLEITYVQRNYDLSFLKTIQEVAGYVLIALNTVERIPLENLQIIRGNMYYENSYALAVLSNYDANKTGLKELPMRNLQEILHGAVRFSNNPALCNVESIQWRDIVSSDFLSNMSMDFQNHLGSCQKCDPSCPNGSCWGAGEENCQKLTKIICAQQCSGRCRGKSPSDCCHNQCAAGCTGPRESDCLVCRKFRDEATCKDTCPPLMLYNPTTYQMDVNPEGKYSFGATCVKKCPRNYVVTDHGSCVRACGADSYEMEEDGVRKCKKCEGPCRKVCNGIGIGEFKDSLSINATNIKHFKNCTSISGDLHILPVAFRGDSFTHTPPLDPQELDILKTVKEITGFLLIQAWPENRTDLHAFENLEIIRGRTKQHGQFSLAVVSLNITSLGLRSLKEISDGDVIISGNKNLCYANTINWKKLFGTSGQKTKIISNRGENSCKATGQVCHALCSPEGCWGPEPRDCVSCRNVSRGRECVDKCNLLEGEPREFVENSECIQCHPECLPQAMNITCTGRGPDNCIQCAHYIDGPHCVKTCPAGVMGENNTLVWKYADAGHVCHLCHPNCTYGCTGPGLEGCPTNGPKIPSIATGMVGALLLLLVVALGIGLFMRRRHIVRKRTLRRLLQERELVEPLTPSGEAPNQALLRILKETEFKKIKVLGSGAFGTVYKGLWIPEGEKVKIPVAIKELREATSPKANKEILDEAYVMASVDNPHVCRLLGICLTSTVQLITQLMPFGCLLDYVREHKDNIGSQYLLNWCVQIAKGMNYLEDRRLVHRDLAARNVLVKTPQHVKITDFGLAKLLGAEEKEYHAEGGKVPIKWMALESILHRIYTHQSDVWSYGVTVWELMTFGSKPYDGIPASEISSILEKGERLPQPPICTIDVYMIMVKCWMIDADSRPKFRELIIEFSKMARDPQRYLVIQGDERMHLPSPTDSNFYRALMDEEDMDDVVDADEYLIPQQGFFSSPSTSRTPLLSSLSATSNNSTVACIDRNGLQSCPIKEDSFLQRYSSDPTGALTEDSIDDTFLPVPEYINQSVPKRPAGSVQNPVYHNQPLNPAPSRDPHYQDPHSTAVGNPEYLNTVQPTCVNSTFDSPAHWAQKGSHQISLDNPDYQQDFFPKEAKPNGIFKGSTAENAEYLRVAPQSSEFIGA
Protein cereblon/Epidermal growth factor receptor, sequence (Q96SW2 whole entry): as the sequence (Q96SW2 whole entry) above

MCF7 [9] = test: Antiproliferative activity against Fat1 knockout human MCF7 cells after 6 days by alamarBlue assay; format: functional, cell-based; in short: as §3
[10] = target: Protein cereblon/Cyclin-dependent kinase 9 (Homo sapiens, UniProt P50750+Q96SW2); test: Induction of CRBN-mediated CDK9 degradation in human U251 cells at 500 nM after 4 hrs […]; format: cell-based; conditions: 0.5 µM; in short: as §1
Protein cereblon/Cyclin-dependent kinase 9, sequence (P50750 whole entry): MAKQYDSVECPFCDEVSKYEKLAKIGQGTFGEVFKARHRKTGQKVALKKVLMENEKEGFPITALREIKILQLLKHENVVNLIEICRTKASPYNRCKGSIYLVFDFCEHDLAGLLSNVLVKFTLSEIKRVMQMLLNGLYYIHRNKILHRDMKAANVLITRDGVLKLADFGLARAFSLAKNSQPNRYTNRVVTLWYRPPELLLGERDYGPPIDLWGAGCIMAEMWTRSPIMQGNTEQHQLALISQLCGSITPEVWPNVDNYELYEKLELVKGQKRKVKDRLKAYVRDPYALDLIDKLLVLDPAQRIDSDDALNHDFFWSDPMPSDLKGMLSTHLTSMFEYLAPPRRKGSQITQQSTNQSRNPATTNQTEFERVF
Protein cereblon/Cyclin-dependent kinase 9, sequence (Q96SW2 whole entry): as the sequence (Q96SW2 whole entry) above

HL-60 = test: Antiproliferative activity against human HL60 cells after 84 hrs by CCK8 assay; format: functional, cell-based; in short: as §2
[11] = target: Protein cereblon/Cyclin-dependent kinase 6 (Homo sapiens, UniProt Q00534+Q96SW2); test: Induction of CRBN-mediated CDK6 degradation in human U251 cells after 24 hrs by immunoblot analysis; format: cell-based
Protein cereblon/Cyclin-dependent kinase 6, sequence (Q00534 whole entry): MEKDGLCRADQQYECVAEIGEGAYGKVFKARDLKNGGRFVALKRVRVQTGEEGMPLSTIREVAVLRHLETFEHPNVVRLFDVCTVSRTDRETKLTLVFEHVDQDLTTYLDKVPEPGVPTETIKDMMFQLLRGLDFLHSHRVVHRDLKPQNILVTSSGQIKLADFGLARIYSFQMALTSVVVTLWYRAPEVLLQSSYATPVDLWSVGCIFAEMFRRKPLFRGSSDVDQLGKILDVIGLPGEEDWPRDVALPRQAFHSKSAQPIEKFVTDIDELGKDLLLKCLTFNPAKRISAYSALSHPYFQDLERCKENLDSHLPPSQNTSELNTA
Protein cereblon/Cyclin-dependent kinase 6, sequence (Q96SW2 whole entry): as the sequence (Q96SW2 whole entry) above

RPMI-8226 = test: Antiproliferative activity against human RPMI8226 cells after 84 hrs by CCK8 assay; format: functional, cell-based; in short: as §2
[12] = target: Protein cereblon/Cyclin-dependent kinase 4 (Homo sapiens, UniProt P11802+Q96SW2); test: Induction of CRBN-mediated CDK4 degradation in human U251 cells after 24 hrs by immunoblot analysis; format: cell-based
Protein cereblon/Cyclin-dependent kinase 4, sequence (P11802 whole entry): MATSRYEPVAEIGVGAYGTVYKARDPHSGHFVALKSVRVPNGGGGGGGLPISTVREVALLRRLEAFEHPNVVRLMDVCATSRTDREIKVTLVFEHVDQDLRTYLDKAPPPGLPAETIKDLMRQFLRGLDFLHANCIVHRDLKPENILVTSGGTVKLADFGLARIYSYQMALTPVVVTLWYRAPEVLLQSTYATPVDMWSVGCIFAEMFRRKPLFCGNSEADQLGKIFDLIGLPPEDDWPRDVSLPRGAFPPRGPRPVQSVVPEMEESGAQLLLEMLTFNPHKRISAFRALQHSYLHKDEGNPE
Protein cereblon/Cyclin-dependent kinase 4, sequence (Q96SW2 whole entry): as the sequence (Q96SW2 whole entry) above

With `CC(=O)c1c(C)c2cnc(Nc3ccc(N4CCN(Cc5cn(CCOCCNc6cccc7c6C(=O)N(C6CCC(=O)NC6=O)C7=O)nn5)CC4)cn3)nc2n(C2CCCC2)c1=O` (configuration not stated) the Activity [1] was “Not Active”, the Activity (THP-1) was “Active” and the IC50 [2] was 8 nM. For the same molecule, the Activity [3] was “Not Active”, the IC50 (MM1.S) was 10 nM and the Activity [4] was “Not Active”. The Activity (MCF7 [5]) was “Active”, the Activity (JeKo-1) was “Active” and the Activity [6] was “Not Active”. For the same molecule, the Activity [7] was “Not Active”, the Activity [8] was “Not Active” and the Activity (MCF7 [9]) was “Active”. The Activity [10] was “Not Active”, the Activity (HL-60) was “Active” and the DC50 [11] was 2.1 nM. For the same molecule, the Activity (RPMI-8226) was “Active” and the DC50 [12] was 150 to 180 nM.
